For assay [1], the system named is Syrian golden hamster. Put plainly: Increase in HDL level in high fat and high cholesterol diet fed Syrian golden hamster at 30 mg/kg, po qd for 14 days. It is filed as functional, Mesocricetus auratus. Put shortly: (§1)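 Groups of Syrian golden hamsters (n = 6) kept on a high fat, high cholesterol diet for 14 days, dosed orally at 30 mg/kg once daily. Plasma HDL and LDL compared against untreated HFHC controls; mean with standard errors.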

The test system of assay [2] is Syrian golden hamster. As to the kind of experiment: Reduction in LDL level in high fat and high cholesterol diet fed Syrian golden hamster at 30 mg/kg, po qd for 14 days. It is filed as functional. The note with it: Mesocricetus auratus, 336 h. Summed up:
as §1

For assay [3], the target named is T1, Estrogen receptor (Homo sapiens) (UniProt P03372).
T1 sequence (whole entry): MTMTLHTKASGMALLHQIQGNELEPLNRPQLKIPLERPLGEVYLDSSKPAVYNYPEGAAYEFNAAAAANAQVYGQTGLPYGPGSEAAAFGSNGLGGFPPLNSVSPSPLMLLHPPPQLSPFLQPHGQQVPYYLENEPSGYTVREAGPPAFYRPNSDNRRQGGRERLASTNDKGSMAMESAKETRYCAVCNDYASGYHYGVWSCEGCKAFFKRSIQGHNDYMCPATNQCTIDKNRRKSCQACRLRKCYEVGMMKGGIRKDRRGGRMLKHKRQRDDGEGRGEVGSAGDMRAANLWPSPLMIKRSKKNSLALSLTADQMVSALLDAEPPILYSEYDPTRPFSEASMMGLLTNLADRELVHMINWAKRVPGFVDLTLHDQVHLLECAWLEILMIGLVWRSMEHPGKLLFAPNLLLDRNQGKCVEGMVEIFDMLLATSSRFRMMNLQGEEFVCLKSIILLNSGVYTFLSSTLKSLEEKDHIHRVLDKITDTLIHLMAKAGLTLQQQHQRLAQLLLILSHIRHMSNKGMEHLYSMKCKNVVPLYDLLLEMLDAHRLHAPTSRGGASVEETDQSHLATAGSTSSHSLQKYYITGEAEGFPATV
Put plainly: Binding affinity to human estrogen receptor expressed in HEK293 cells by scintillation counting based radioligand competition binding assay. In kind it is cell-based.

Assay [4] concerns the target T2, Glucocorticoid receptor (Homo sapiens) (UniProt P04150).
T2 sequence (whole entry): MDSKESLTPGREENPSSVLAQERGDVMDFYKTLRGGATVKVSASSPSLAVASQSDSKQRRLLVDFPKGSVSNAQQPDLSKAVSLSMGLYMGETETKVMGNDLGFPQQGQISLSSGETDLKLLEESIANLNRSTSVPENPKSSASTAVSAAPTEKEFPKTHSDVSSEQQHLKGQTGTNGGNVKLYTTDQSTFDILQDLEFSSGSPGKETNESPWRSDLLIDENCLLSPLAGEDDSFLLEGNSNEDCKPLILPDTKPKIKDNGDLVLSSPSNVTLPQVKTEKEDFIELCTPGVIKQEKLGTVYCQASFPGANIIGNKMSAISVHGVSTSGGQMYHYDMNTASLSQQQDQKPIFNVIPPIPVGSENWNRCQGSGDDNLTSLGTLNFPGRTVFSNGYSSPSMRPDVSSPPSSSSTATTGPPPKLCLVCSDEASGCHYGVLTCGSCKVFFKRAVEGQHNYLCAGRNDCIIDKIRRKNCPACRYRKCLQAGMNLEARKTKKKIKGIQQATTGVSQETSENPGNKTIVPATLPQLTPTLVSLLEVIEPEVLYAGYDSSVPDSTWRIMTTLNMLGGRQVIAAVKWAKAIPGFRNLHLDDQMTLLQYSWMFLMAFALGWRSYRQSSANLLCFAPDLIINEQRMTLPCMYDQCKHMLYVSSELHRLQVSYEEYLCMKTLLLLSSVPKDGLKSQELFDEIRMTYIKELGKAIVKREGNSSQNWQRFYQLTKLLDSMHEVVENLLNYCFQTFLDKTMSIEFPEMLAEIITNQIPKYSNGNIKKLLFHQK
As to the kind of experiment: Displacement of [3H]-dexamethasone from human glucocorticoid receptor expressed in HEK293 cells at 10 uM by scintillation counting based radioligand competition binding assay. In kind it is cell-based. Put shortly: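 Competition binding with 0.3 nM [3H]-dexamethasone and 20 μg 293-GR lysate per well; nonspecific binding defined with 0.5 μM dexamethasone. Incubated overnight at 4 °C, free ligand removed with charcoal–dextran, then scintillation counting. Percent inhibition at 10 μM was calculated.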

Assay [5] has as its target T3, Mineralocorticoid receptor (Homo sapiens, UniProt P08235).
T3 sequence (P08235 whole entry): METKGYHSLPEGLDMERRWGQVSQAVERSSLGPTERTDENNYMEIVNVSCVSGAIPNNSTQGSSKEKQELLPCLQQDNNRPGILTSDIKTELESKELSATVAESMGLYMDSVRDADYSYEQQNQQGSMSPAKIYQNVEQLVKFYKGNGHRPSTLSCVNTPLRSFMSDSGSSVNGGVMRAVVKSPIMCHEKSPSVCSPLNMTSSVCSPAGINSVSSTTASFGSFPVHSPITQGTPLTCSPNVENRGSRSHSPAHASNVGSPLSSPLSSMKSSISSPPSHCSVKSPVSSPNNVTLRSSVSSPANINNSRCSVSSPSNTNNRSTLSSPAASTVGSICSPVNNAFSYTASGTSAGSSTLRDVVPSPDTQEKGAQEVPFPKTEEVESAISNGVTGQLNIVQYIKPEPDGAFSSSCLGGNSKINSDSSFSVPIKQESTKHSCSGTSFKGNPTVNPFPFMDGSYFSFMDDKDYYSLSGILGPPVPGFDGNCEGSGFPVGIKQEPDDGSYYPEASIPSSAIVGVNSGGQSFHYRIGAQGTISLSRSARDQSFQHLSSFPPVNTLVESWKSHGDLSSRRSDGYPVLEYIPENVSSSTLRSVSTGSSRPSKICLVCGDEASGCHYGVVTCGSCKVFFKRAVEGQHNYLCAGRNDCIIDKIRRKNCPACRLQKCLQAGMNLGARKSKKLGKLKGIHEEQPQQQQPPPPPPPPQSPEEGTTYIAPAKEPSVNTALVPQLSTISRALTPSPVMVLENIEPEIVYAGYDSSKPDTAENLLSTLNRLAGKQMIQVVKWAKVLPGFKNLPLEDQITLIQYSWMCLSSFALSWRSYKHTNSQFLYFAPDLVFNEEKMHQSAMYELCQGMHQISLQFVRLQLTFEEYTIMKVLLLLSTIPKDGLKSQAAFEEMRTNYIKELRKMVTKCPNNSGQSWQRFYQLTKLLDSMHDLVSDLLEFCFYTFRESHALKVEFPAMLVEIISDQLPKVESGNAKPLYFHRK
Put plainly: biochemical.

Assay [6] has as its target T4, Androgen receptor (Homo sapiens, UniProt P10275).
T4 sequence (P10275 whole entry): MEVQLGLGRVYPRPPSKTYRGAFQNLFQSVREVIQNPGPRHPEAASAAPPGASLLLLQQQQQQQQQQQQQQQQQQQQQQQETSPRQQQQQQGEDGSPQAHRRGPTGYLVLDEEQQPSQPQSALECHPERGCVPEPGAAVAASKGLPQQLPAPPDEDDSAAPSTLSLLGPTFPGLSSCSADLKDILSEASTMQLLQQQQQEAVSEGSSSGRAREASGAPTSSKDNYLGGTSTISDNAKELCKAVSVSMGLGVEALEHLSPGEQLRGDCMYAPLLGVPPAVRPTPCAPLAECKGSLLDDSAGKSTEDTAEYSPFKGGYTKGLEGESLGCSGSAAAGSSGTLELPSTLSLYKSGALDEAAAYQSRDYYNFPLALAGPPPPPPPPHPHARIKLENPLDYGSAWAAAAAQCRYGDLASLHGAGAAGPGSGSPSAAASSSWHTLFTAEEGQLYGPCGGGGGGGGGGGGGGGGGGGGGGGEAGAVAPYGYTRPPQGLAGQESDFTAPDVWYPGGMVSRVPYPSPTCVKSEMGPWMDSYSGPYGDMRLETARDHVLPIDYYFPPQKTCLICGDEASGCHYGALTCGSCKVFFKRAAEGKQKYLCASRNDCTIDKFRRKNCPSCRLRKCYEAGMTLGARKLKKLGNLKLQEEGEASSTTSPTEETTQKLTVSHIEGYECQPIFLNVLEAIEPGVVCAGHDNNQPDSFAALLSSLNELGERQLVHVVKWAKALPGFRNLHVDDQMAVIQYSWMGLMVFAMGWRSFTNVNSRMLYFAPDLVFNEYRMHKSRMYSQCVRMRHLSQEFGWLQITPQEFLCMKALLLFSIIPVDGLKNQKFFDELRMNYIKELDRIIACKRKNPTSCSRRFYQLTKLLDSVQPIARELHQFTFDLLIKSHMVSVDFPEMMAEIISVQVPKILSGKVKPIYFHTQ
Put plainly: biochemical.

The source made the active and inactive calls. No cut-off for these calls is given here.

The term inhibition in vivo denotes how much of the control response was suppressed. Read a low inhibition in vivo as a weak effect. In assay [1], `CC#C[C@]1(O)CC[C@H]2[C@@H]3CCC4=CC(=O)CCC4=C3[C@@H](c3ccc(N(C)C)cc3)C[C@@]21C` [MIFEPRISTONE] returned an Activity of 35%. Besides, the inhibition in vivo at 30 mg/kg in assay [2] worked out at 43%. Moreover, the result in assay [3] was inactive.

Take `COc1cc(F)ccc1-c1c(CN(C)Cc2ccccc2)[nH]c2c([N+](=O)[O-])cc(C(C)C)cc12`: the outcome in assay [4] and in assay [3] was inactive.

As to `COc1ccc(-c2c[nH]c3c(NS(C)(=O)=O)cccc23)cc1F`, the result in assay [3] was inactive.

The Ki is the equilibrium dissociation constant of an inhibitor or competing ligand from its target. Higher therefore signals weaker binding. Consider `COc1ccc(F)cc1-c1c[nH]c2c(NC(C)=O)cccc12`, for which the inhibitory constant (Ki) stood at 6.53 µM in assay [5] and 6.12 µM in assay [6]. In addition, the outcome in assay [3] was inactive.

Consider `Cc1[nH]c2ccccc2c1-c1ccccc1`, for which the outcome in assay [4] and in assay [3] was inactive.

The values above are taken from ChEMBL document CHEMBL3603837, “Indole Glucocorticoid Receptor Antagonists Active in a Model of Dyslipidemia Act via a Unique Association with an Agonist Binding Site” (J Med Chem, 2015).
